Experimental findings from BindingDB's records for doi:10.1016/j.bmcl.2011.06.023 (Merck Research Laboratories, 2011) are described below.

Each structure is given as a SMILES string. Values joined by “and” are separate entries in the source; they are usually repeats but may differ in a detail not shown here. Equal values may be shown once.

Experiment [1] concerns the target Smoothened (Mus musculus) (UniProt P56726). As to the kind of experiment: Antagonist activity at smoothened expressed in mouse Shh Light2 cells assessed as inhibition of purmorphamine- induced Gli-dependent luciferase gene expression.
Experiment [2] has as its target Smoothened homolog (Homo sapiens, UniProt Q99835). The experiment is described as follows: Displacement of BODIPY-cyclopamine from human Smo expressed in HEK293 cells in presence of 2% fetal calf serum. A digest of the protocol:
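Competition binding: displacement of fluorescently labeled bodipy-cyclopamine from recombinant human Smo expressed in HEK-293 cells. Run in 2% fetal calf serum and, separately, in 20% normal human serum. IC50 values are means of at least five experiments.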

Chain of Smoothened (Mus musculus) (P56726 whole entry, looked up): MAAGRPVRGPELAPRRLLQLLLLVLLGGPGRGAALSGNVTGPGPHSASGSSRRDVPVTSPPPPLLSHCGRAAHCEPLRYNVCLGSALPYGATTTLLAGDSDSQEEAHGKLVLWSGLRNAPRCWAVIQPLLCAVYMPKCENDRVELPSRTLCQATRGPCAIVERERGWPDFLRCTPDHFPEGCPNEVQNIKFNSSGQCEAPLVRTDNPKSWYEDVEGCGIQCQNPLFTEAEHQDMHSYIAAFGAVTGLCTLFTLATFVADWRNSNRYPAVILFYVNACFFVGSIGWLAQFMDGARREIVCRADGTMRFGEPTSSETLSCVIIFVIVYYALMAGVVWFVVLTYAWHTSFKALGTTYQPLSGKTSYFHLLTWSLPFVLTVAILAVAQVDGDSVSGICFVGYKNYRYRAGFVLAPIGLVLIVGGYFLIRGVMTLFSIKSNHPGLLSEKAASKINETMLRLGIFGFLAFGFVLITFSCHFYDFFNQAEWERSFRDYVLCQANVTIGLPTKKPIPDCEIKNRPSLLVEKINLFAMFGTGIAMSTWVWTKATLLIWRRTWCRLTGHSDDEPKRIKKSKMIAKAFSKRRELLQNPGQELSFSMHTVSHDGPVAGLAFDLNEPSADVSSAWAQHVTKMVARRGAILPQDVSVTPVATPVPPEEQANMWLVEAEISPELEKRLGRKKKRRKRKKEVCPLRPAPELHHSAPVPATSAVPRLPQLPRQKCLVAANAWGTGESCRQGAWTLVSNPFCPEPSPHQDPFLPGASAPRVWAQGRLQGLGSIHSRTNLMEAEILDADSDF
Chain of Smoothened homolog (Q99835 whole entry): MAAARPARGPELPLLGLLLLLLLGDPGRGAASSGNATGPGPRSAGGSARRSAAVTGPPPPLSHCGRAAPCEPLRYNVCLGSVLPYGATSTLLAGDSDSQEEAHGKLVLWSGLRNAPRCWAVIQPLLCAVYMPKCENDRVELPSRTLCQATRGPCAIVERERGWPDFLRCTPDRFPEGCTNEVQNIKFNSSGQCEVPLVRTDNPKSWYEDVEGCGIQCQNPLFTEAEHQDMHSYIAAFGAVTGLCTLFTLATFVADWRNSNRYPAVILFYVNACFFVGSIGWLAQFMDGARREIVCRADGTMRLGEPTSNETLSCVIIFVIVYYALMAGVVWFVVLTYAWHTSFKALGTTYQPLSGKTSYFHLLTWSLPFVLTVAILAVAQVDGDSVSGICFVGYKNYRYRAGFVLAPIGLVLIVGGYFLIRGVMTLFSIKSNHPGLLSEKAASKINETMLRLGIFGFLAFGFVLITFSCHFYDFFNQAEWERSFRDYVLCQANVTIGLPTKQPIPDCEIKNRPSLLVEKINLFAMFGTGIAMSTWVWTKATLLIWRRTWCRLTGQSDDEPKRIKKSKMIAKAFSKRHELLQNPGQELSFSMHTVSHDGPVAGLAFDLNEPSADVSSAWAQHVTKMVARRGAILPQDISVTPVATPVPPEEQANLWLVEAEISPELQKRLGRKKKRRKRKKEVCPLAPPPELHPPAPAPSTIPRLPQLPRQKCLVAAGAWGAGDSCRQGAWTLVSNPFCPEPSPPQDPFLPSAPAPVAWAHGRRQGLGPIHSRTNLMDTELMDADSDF

What is called IC50 is the concentration that inhibits the measured activity by half. Regarding `C[C@]12CN(C(=O)Nc3ccccc3-c3ccccc3)CCN1C(=O)N([C@H]1C[C@@H]1c1ccccc1)C2=O`, in experiment [1], the IC50 worked out at 1400 nM. Still for that read-out and setting: with `CS(=O)(=O)c1cc(Cl)c(NC(=O)N2CCn3c(c(O)n([C@H]4C[C@@H]4c4ccccc4)c3=O)C2)c(Cl)c1` the figure was 41 nM; with `C[C@@]12CN(C(=O)Nc3ccccc3-c3ccccc3)CCN1C(=O)N([C@H]1C[C@@H]1c1ccccc1)C2=O`, 23 nM. Turning to `O=C(Nc1ccccc1-c1ccccc1)N1CCn2c(c(O)n([C@H]3C[C@@H]3c3ccccc3)c2=O)C1`, the IC50 in experiment [1] was 100 nM and 42 nM and 140 nM; in experiment [2], 48 nM and 21 nM. Consider `O=C(Nc1cccnc1-c1ccsc1)N1CCn2c(c(O)n([C@H]3C[C@@H]3c3ccccc3)c2=O)C1`, for which the IC50 in experiment [1] was 89 nM. Same read-out and setting: with `O=C(Nc1cccc(Cl)c1Cl)N1CCn2c(c(O)n([C@@H]3C[C@H]3c3ccccc3)c2=O)C1` the figure was 880 nM and 1400 nM; with `O=C(Nc1ccnn1-c1cccc(F)c1)N1CCn2c(c(O)n([C@H]3C[C@@H]3c3ccccc3)c2=O)C1`, 6 nM; with `O=C(Nc1cccnc1-c1ccccc1)N1CCn2c(c(O)n([C@H]3C[C@@H]3c3ccccc3)c2=O)C1`, 28 nM. Still for that read-out and setting: for `O=C(Nc1ccnn1-c1cccc(Cl)c1)N1CCn2c(c(O)n([C@H]3C[C@@H]3c3ccccc3)c2=O)C1` the value was 8 nM; for `O=C(Nc1cccc(Cl)c1Cl)N1CCn2c(c(O)n([C@H]3C[C@@H]3c3ccccc3)c2=O)C1`, 270 nM and 430 nM; for `C[C@@]12CN(C(=O)Nc3ccnn3-c3ccccc3)CCN1C(=O)N([C@H]1C[C@@H]1c1ccccc1)C2=O`, 17 nM.
